In article PMC3780561 (Molecular cancer therapeutics, 2013):
Like-named read-outs stand apart in the source and are kept apart here.

System: NSCLC cell lines (A549, H23 and H358)
Test: Cell viability, modified MTT assay, 24 h
Type: cell-based, human
Settings: read-out: 24 h-IC50
How it was run: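 ATCC-sourced A549 (p53 wild-type), H23 (p53-mutant) and H358 (p53-null) cells were grown per ATCC. Viability after 24 h exposure to test compound or sulindac metabolites was measured by modified MTT assay. 24-h IC50 was derived from viability curves.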

IC50 (Homo sapiens, 24 h) | IC50 (range among A549, H23 and H358 cells) | Compound
> 1000 µM |  | CC1=C(CC(=O)O)c2cc(F)ccc2/C1=C\c1ccc([S+](C)[O-])cc1 (stereo not drawn) [sulindac]
 | 566 to 1900 µM | CC1=C(CC(=O)O)c2cc(F)ccc2/C1=C\c1ccc(S(C)(=O)=O)cc1 [sulindac sulfone]
159 to 222 µM |  | CSc1ccc(/C=C2/C(C)=C(CC(=O)O)c3cc(F)ccc32)cc1 [sulindac sulfide]
